Here are results for 48 sequences from the EternaBench riboswitch data.

This data set deals with MS2 coat protein. Nature of the data set: apparent Kd, MS2 coat protein; higher = weaker binding; RNA-MaP array; FMN 200 µM where present. In short, it runs like this:
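The apparent Kd is reported as the median of filtered per-cluster binding-curve fits. To get these curves, designs transcribed by stalled E. coli RNA polymerase on Illumina sequencing-chip clusters were titrated with SNAP-549-labelled MS2 coat protein from 0.7 or 1.5 nM, doubling to 3 µM. Titrations were run without and then with constant ligand in 100 mM Tris-HCl pH 7.5, 80 mM KCl, 4 mM MgCl2, BSA, DTT, yeast tRNA and Tween-20, and green signal was normalised to red-channel RNA signal and control-cluster median Fmax.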

Where [1] appears, read: designed as: ON switch for flavin mononucleotide, no ligand.
The mark [2] stands for this setting: ligand present: flavin mononucleotide, designed as: ON switch for flavin mononucleotide.
The mark [3] stands for this setting: designed as: OFF switch for flavin mononucleotide, no ligand.
[4] abbreviates: ligand present: flavin mononucleotide, designed as: OFF switch for flavin mononucleotide.

A word on the apparent Kd: it is the concentration giving half-maximal binding under the conditions of the assay.

On to “GCCAUCAUAUGAGGAUAUGACACCGAAACGGUGUCAGAAGGCAUGUCGAUAGACAUGAGGAUCACCCAUGUAUAGAUGAUGGCA”, for which the “apparent Kd” value is, setting by setting: under setting [1], 963 nM; under setting [2], 67.8 nM.

In the case of “GCCGAUUAAGUCAGGAUAUACCUAUGGAUACAUAGGUAGAAGGGACAUGAGGAUCACCCAUGUUCCUCACCGGC”, the “apparent Kd” value reads like this: under setting [3], 14.8 nM; under setting [4], 21.8 nM.

For “CAGUACUGAGGAUAUACAUGAGGAUCACCCAUGUGUUCCAGCUAGGAAACUAGCAAAAGUAGAAGGUAGUACUG”, the “apparent Kd” value reads like this: under setting [3], 13.7 nM; under setting [4], 56.5 nM.

In the case of “GUAGUGUAGUGAGGAUAUACGAGAUCGAUAGAUCGGCGAUCCAUUAAUACAUGAGGAUCACCCAUGUAGAAGGCACUUCACUAC”, the “apparent Kd” value is, setting by setting: under setting [3], 6.01 nM; under setting [4], 70.7 nM.

Turning to “UCAGUUCUGCAAGGAUAUCGUCCUAGUUUGGUACGAGAAGGUGCUUUUGUUUUUUCCUUGUGUUGACAUGAGGAUCACCCAUGU”, the “apparent Kd” value amounted to 35.8 nM under setting [3] and 46.5 nM under setting [4]. With “CAGUACUGAGGAUAUACAUGAGGAUCACCCAUGUGUUGCAGCUAGGAAACUAGCAAAAGUAGAAGGCAGUACUG”, the “apparent Kd” value under setting [3] turned out to be 10.7 nM and the “apparent Kd” value under setting [4] was determined as 21 nM.

Regarding “GGAUCAUAUGUCAGGAUAUGCAGGUCCUUGGAUCUGCAGAAGGGACAUGAGGAUCACCCAUGUCAUGAAGAUCC”, the “apparent Kd” value turned out to be 35.6 nM under setting [3] and 202 nM under setting [4].

As for “GUAGAGUCAGGAUAUACGAGAUCGAAAGAUCGGCGAUCCAUACAUGAGGAUCACCCAUGUAGAAGGGACUCUAC”, the “apparent Kd” value reads like this: under setting [3], 15.6 nM; under setting [4], 148 nM. On to “UGGUACAUGGGAGGAUAUGGGUUGAUAACAUGAGGAUCACCCAUGUUAAUGCCGAAAGGCAAGAACUAGAAGGCCCAUGUACCU”, for which the “apparent Kd” value was 410 nM under setting [1] and 30.2 nM under setting [2]. As to “UUGGACGUCGUAGGAUACGUAGGAUAUUCCUACAUGAGGAUCACCCAUGUUGACAUGGAAGAAGGACAGAAGGACGAUGUCCAU”, the “apparent Kd” value reads like this: under setting [1], 71.6 nM; under setting [2], 4.95 nM. Turning to “AUACUCAUGUAAGGAUAUGCAGCCGUUUCGGCUGCAGAAGGUACUAUAAUACAUGAGGAUCACCCAUGUCUCUCGCAUUGCGGG”, the “apparent Kd” value runs as follows: under setting [1], 400 nM; under setting [2], 101 nM. The matching figures for “CGCAAGUAUACAUGAGGAUCACCCAUGUCAAAUAUGGUAAUCAGAAGGUACAAUUCAAUAUAUAGUAAGGAUAUGAAUUUUGCG”: 59 nM and 23.3 nM. Turning to “AUUUAUAAGUAAGGAUAUCGGUUAUAUUUAAUUCGAGAAGGUACAUGAGGAUCACCCAUGUAAUAAAUAAAUAAAAUUUUUUUU”, the “apparent Kd” value came to 36.4 nM under setting [3] and 28.7 nM under setting [4].

Regarding “AAAAACGGAGGAUAUACAAAUUAAGGAAGAAAACACGAAAAACAUGAGGAUCACCCAUGUAGAAGGCCGGAAAA”, the “apparent Kd” value is 22.6 nM under setting [3] and 28.2 nM under setting [4]. Take “AUUACAUGAGGAUCACCCAUGUACAGCACGUUUCAAAACAGUGAGGAUAUACGAAAUGUAGGAACGUAGAAGGCACUGGGUGCA”: the “apparent Kd” value is, setting by setting: under setting [1], 98.3 nM; under setting [2], 34.2 nM. The matching figures for “AGGCCGCUACGCCGGCUUCACGCACAGGAUAUGCAGUUACAUGAGGAUCACCCAUGUGGCCAUGUGCAGAAGGGUGGUUCGUGA”: 22.1 nM and 5.44 nM. Take “UGCCUGAGGCAAAGCUUUAGGUAUACAUGAGGAUCACCCAUGUAGGAUAUGGUAGGCUUUGCUUACCAGAAGGACAUGUUAAUU”: the “apparent Kd” value under setting [3] is 19.8 nM and the “apparent Kd” value under setting [4] amounted to 54.6 nM.

On to “AAACAUGUCCGAGGAUAUCUGGAAACAUUUCCAAGAGAAGGCGGACAUGAGGAUCACCCAUGUCUCUCCUCAUCAAAUCCAAGU”, for which the “apparent Kd” value under setting [3] amounted to 24.6 nM and the “apparent Kd” value under setting [4] was 287 nM. On to “GACAUGAGGAUCACCCAUGUCCAACCAGAAGGCCAGGAAUCGGACCCGAGUAUCGGGUUCGAGAUGGAGGAUAUGGGCGCCGAA”, for which the “apparent Kd” value worked out at 75.1 nM under setting [1] and 33.7 nM under setting [2]. On to “CGAUGACACAGUCAUCCAAUACGAACAUGAGGAUCACCCAUGUAGGAUAUGCUACUCACAGAGUAGCAGAAGGACAUGUGCCUU”, for which the “apparent Kd” value under setting [3] was 41.4 nM and the “apparent Kd” value under setting [4] worked out at 182 nM. For the sequence “GCCAUCACAUGAGGAUAUGGCACCGUUUCGGUGCCAGAAGGCAUGUCAUAAGACAUGAGGAUCACCCAUGUAGUUAAGAUGGCA”, the “apparent Kd” value under setting [2] was 55.4 nM. Take “CAGUACUGAGGAUAUACAUGAGGAUCACCCAUGUGUUCCAGCUAGGAAACUAGCAUAAGUAGAAGGCAGUACUG”: the “apparent Kd” value came to 21.2 nM under setting [3] and 354 nM under setting [4]. Regarding “CCGGAAACGGGUAGCUGACAUGAGGAUCACCCAUGUGAAACACAGGAUAUGGAUCCUAAUUGGAUCCAGAAGGGUGUCAGCUAC”, the “apparent Kd” value under setting [1] was determined as 247 nM and the “apparent Kd” value under setting [2] amounted to 37.2 nM. The matching figures for “GAGUGGAAGUAAGGAUAUAUAAUGAUAAUCACAGUAGAAGGUACUAACAUGAGGAUCACCCAUGUAGGACUAUACCAGAGAGGG”: 17.4 nM and 16 nM.

In the case of “UGGAAGAGAAGAGGAUAUCCGUAGAUAACACAUGAGGAUCACCCAUGUAAGAGGGAUAGGUGAUAGGAGAAGGCUUAGAGAGGU”, the “apparent Kd” value under setting [3] came out at 15.2 nM and the “apparent Kd” value under setting [4] came to 14.9 nM. “GCUGCAUAGUCAGGAUAUGCAACAUAAUAUACAAAAUAGUAUAUUAUGACAUGAGGAUCACCCAUGUAGAAGGGACUGUGCAGU”: the “apparent Kd” value was 19.3 nM under setting [3] and 19.9 nM under setting [4]. The matching figures for “AAGAGGUCAGGAUAUACGGAGAGAGGGAGUUGGUGAGGGUAACAUGAGGAUCACCCAUGUAGAAGGGACUAAGA”: 22.4 nM and 24.7 nM. Taken in the same sequence, the figures for “GUCAGCUCGUGAGGAUAUACAUGUGCUGGAGACAGCACUAAUAGAAUCACAUGAGGAUCACCCAUGUAGAAGGCACGAGCUGAU” were 17 nM and 41.2 nM. Take “GAUACGUCAGGAUAUCUGAUGUCUAACUUCGGUUAGACAUCAGAGAAGGGACAUGAGGAUCACCCAUGUAUCAG”: the “apparent Kd” value reads like this: under setting [3], 50.4 nM; under setting [4], 61.1 nM. Taken in the same sequence, the figures for “GGUACUCAAAGAGUACUUGGUCGAACAUGAGGAUCACCCAUGUAGGAUAUGCAAAGCAAGAAGUAGCAGAAGGACAUGUGCAGC” were 13.5 nM and 36.1 nM. In the case of “CAGCUACCCAGUAUGGGUAUUUUUACAGAAGGCCAGGUACAUGAGGAUCACCCAUGUUAAGUUAUGGAGGAUAUGUUAGUGUAU”, the “apparent Kd” value by setting is: under setting [1], 27.9 nM; under setting [2], 7.18 nM. With “UGAAAUCAUGUAGGAUAUGCAUGGCGAAGCUACGCAGAAGGACAUGAGGAUCACCCAUGUUAUAGCUACCCAGUUCGGUGGCAA”, the “apparent Kd” value reads like this: under setting [3], 141 nM; under setting [4], 118 nM.

As for “GCAGCACAGUAUUACAUGAGGAUCACCCAUGUCGAUUGAGAUGAGGAUAUGCAUCGAAUGAAGUUGCAGAAGGCAUUGUGCUGC”, the “apparent Kd” value is 10.9 nM under setting [1] and 5.94 nM under setting [2]. On to “GGCAUGUGAGGAUAUCUGAUGUCUAACUUCGGUUAGACAUCAGAGAAGGCACAUGAGGAUCACCCAUGUCUGCC”, for which the “apparent Kd” value by setting is: under setting [3], 68.4 nM; under setting [4], 79.8 nM.

“UACAUGAGGAUCACCCAUGUUUUGUCGUGUAUGGUAUUUAUCUAGGAUAUCAUUCUAUUUAGUUAUGAGAAGGAGAAUAUUAAU”: the “apparent Kd” value worked out at 28.1 nM under setting [3] and 27.4 nM under setting [4]. Consider “GGUCCGUAACAGAAGGCCGUAACUGGUGGUGGCGGAGGAUAUGUGGGCGGCCCUUGACAACAUGAGGAUCACCCAUGUAUGUAA”, for which the “apparent Kd” value worked out at 328 nM under setting [1] and 30.6 nM under setting [2]. Take “UGGCGACAUGAGGAUCACCCAUGUAUUUCCAGUUAAGGAUAUAGGUGCUAGCAACGGCAGCUAGAAGGUGAGAUAA”: the “apparent Kd” value is 42 nM under setting [1] and 58 nM under setting [2]. Turning to “ACAAUGUUAGGAUAUCUGAGAAUUAGUCUCGACUAGUCGAAGGAGAAGGAACAUGAGGAUCACCCAUGUAGAUC”, the “apparent Kd” value stood at 43.4 nM under setting [3] and 275 nM under setting [4]. Taken in the same sequence, the figures for “UCGAUGCUAGGAUAUACUAAUAAAACUACUGUAGUGUCUUCACAUGAGGAUCACCCAUGUAGAAGGAGCAUCUA” were 28.3 nM and 21.8 nM. As to “AACAUGGCAGAGGAUAUAGGACGCUGGCAUAAACUAGAAGGCUGCACAUGAGGAUCACCCAUGUGUUCCUAAAC”, the “apparent Kd” value reads like this: under setting [3], 21.7 nM; under setting [4], 39.4 nM. In the case of “CCCAAACUUGGGUUUAAUGGUUCAUAGGAUAUGCUUGUACAUGAGGAUCACCCAUGUACUAUUGUGCAGAAGGGUGCAUGGCAA”, the “apparent Kd” value under setting [1] is 39.8 nM and the “apparent Kd” value under setting [2] was 26.3 nM. Taken in the same sequence, the figures for “CGGUCACAUGAGGAUCACCCAUGUACCUACGCGAUGAAGUCGCAGGAUAUCCAUUACUUUACGUAGGAGAAGGGUGACGCUCGC” were 51.1 nM and 34 nM. Take “UGUGCGUUGAUCUUCGAUCGGUGUACAUGAGGAUCACCCAUGUAGGAUAUUCAAAGACGCAGAUAGGAGAAGGACAUCGGUUUU”: the “apparent Kd” value runs as follows: under setting [3], 18 nM; under setting [4], 19.8 nM.

With “CGUUGACAUGAGGAUCACCCAUGUCAGAUUUGGUCAGGAUAUGGUGUGGUUUGGCUAUUGCCAGAAGGGACGUUUG”, the “apparent Kd” value came out at 92.1 nM under setting [1] and 58.5 nM under setting [2]. As for “UAUAAGAACGAAGGAUAUGGUUACAUGAGGAUCACCCAUGUAUGUAUAUUGAUCUAGUAUUAUAACCAGAAGGUCGAGAGUAUA”, the “apparent Kd” value under setting [3] is 16.1 nM and the “apparent Kd” value under setting [4] amounted to 27.1 nM.

Take “UGUGUCCGUAGAGGAUAUCCGGGCGUUCGGCUAGGAGAAGGCUGCGACACAUGAGGAUCACCCAUGUAGGUUGUGUCUCUCUAC”: the “apparent Kd” value under setting [3] turned out to be 51.6 nM and the “apparent Kd” value under setting [4] was 275 nM. For the sequence “UUUGUUGUUGUGAGGAUAUCGUUGUUAUUUUGAAACGAGAAGGCACAUGAGGAUCACCCAUGUUUGUUGUUGGU”, the “apparent Kd” value was determined as 52.1 nM under setting [3] and 195 nM under setting [4]. For the sequence “GUCAGCUCGUGAGGAUAUCCAACACUGCUUCGGCAGUGUAUUAAGAUCACAUGAGGAUCACCCAUGUAGAAGGCACGAGCUGAU”, the “apparent Kd” value runs as follows: under setting [3], 6.48 nM; under setting [4], 7.55 nM.
